Series [1] has as its system Plasma. In words: Anticoagulant activity in human plasma assessed as prothrombin time at 1 mg/ml. Type of series: functional. The essentials:
(§1)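 Frozen human plasma (blood type A+) was used. Compounds were prepared at 1 mg/mL in a vehicle of 96% EtOH, 0.9% NaCl, 20% glycerol and phosphate buffer pH 7. Prothrombin time was measured by Quick method and reported in seconds and as INR, with SD from at least three measurements.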

In series [2] the test system is Plasma. Kind of series: Anticoagulant activity in Wistar albino rat plasma assessed as prothrombin time at 0.1 mg/kg, ip. Type of series: functional. To be noted: route intraperitoneal. The essentials: (§2)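 Adult Wistar rats (2.5 months, 220–250 g), three per compound and control, were given a single i.p. dose of 0.1 or 0.5 mg/kg in ethanol solution and sacrificed 24 h later. […] Plasma prothrombin time was measured by Quick method and reported in seconds and as INR, from at least three measurements.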

The subject of series [3] is Plasma. In words: Anticoagulant activity in Wistar albino rat plasma assessed as prothrombin time at 0.5 mg/kg, ip. Type of series: functional. To be noted: route intraperitoneal. The gist of the method:
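Adult Wistar rats (2.5 months, 220–250 g), three per compound and control, were given a single i.p. dose of 0.1 or 0.5 mg/kg in ethanol solution and sacrificed 24 h later. Plasma prothrombin time was measured by Quick method and reported in seconds and as INR, from at least three measurements.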

The test system of series [4] is Plasma. Kind of series: Anticoagulant activity in Wistar albino rat plasma assessed as fibrinogen level. Type of series: functional. The essentials:
(§3)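 Adult albino Wistar rats (2.5 months old, 220–250 g), three per compound and control. […] Fibrin time and fibrinogen were determined on plasma. Fibrinogen was quantified by biuret method at 540 nm. At least three measurements, reported with standard deviation.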

Series [5] concerns Plasma. Kind of series: Anticoagulant activity in Wistar albino rat plasma assessed as fibrin time. In kind it is functional. The gist of the method:
as §3

In series [6] the test system is Rattus norvegicus. In words: Hepatotoxicity in Wistar albino rat assessed as change in serum bilirubin level at 0.5 mg/kg, ip measured after 24 hrs. To be noted: in vivo. Details: dose 0.5 mg/kg, route intraperitoneal. Type of series: toxicity, organism-based.
Series [7] concerns Rattus norvegicus. Kind of series: Hepatotoxicity in Wistar albino rat assessed as change in serum AST level at 0.5 mg/kg, ip measured after 24 hrs. In kind it is toxicity, organism-based. To be noted: in vivo. Further details: dose 0.5 mg/kg, route intraperitoneal.
The subject of series [8] is Rattus norvegicus. Kind of series: Hepatotoxicity in Wistar albino rat assessed as change in serum ALT level at 0.5 mg/kg, ip measured after 24 hrs. In kind it is toxicity, organism-based. Further details: dose 0.5 mg/kg, route intraperitoneal. To be noted: in vivo.
For series [9], the system named is Rattus norvegicus. In words: Hepatotoxicity in Wistar albino rat assessed as change in serum ALP level at 0.5 mg/kg, ip measured after 24 hrs. In kind it is toxicity, organism-based. Further details: dose 0.5 mg/kg, route intraperitoneal. To be noted: in vivo.
Series [10] relates to Rattus norvegicus. Kind of series: Hepatotoxicity in Wistar albino rat assessed as change in serum gamma-GT level at 0.5 mg/kg, ip measured after 24 hrs. Details: dose 0.5 mg/kg, route intraperitoneal. To be noted: in vivo. In kind it is toxicity, organism-based.
Series [11] relates to Rattus norvegicus. In words: Hepatotoxicity in Wistar albino rat assessed as change in serum iron level at 0.5 mg/kg, ip measured after 24 hrs. Type of series: toxicity, organism-based. Further details: dose 0.5 mg/kg, route intraperitoneal. To be noted: in vivo.
Series [12] concerns Rattus norvegicus. In words: Hepatotoxicity in Wistar albino rat assessed as change in serum protein level at 0.5 mg/kg, ip measured after 24 hrs. Type of series: toxicity, organism-based. Details: dose 0.5 mg/kg, route intraperitoneal. To be noted: in vivo.
Series [13] deals with Rattus norvegicus. In words: Hepatotoxicity in Wistar albino rat assessed as change in serum albumin level at 0.5 mg/kg, ip measured after 24 hrs. Type of series: toxicity, organism-based. Further details: dose 0.5 mg/kg, route intraperitoneal. To be noted: in vivo.
Series [14] has as its system Plasma. Kind of series: Anticoagulant activity in human plasma assessed as international normalized ratio at 1 mg/ml. In kind it is functional. The gist of the method:
as §1

For series [15], the system named is Plasma. Kind of series: Anticoagulant activity in Wistar albino rat plasma assessed as international normalized ratio at 0.1 mg/kg, ip. In kind it is functional. To be noted: route intraperitoneal. The gist of the method:
as §2

The test system of series [16] is Plasma. In words: Anticoagulant activity in Wistar albino rat plasma assessed as international normalized ratio at 0.5 mg/kg, ip. Type of series: functional. To be noted: route intraperitoneal. The gist of the method: as §2
The test system of series [17] is Rattus norvegicus. In words: Anticoagulant activity in Wistar rats in vivo assessed as prothrombin time.

In the case of `O=c1oc2ccccc2c(O)c1-c1csc(Nc2ccc([N+](=O)[O-])cc2)n1`, the PT in series [1] turned out to be 25 s; in [2], 8.1 s; in series [3], 9.1 s. For the same molecule, the Activity in [4] came to 1.8 g/L; in series [6], 1.7 µmol/L; in series [7] it was 264.4 U/L; in series [8], 68.7 U/L; in series [9], 204 U/L; in series [10], 3.8 U/L. The Activity in series [11] was 14.8 µmol/L; in series [12] it was 63 g/L; in [13] it was 37.2 g/L. The Time in [5] was 33.7 s. The values for the Ratio in [14], in series [15] and in series [16] were 2.44, 0.65 and 0.68, respectively. Also, the IC50 in series [17] was 2340 µM.

Consider `COC(=O)/C=C(/C)c1c(O)c2ccccc2oc1=O`, for which the figures for the PT in series [1], in series [2] and in [3] were 20 s, 8 s and 9 s, respectively. The Activity in series [4] was found to be 1.8 g/L; in [6], 1.4 µmol/L; in series [7], 154.3 U/L; in series [8] it was 57.2 U/L; in [9], 333 U/L; in series [10] it was 3 U/L. Further, the results for the Activity in [11], in series [12] and in [13] were 54.2 µmol/L, 65.2 g/L and 39 g/L, respectively. Besides, the Time in series [5] is on record as 35.2 s. Also, the Ratio in series [14] was 1.9; in [15] it was 0.64; in series [16], 0.67. Further, in series [17], the half-maximal inhibitory concentration (IC50) is 2750 µM.

On to `CCN(CC)c1nc(-c2c(O)c3ccccc3oc2=O)cs1`, for which the PT stood at 18.5 s in series [1], 8 s in series [2] and 10 s in series [3]. The Activity in [4] came to 1.4 g/L; in series [6] it was 2 µmol/L; in [7], 254.8 U/L; in [8], 64.7 U/L; in [9], 192 U/L; in series [10], 4.4 U/L. Further, the Activity in [11] is 25 µmol/L; in series [12] it was 63.2 g/L; in series [13], 36.7 g/L. Further, in series [5], the Time is on record as 44.9 s. For the same molecule, the Ratio in series [14] amounted to 1.75; in series [15] it was 0.64; in series [16], 0.67. In series [17], the IC50 is 933 µM.

Consider `CC(=O)C(C(C)=O)=C(C)c1c(O)c2ccccc2oc1=O`, for which the PT in series [1] is 17 s; in series [2] it was 8.6 s; in series [3] it was 9.6 s. Also, the Activity was 2.47 g/L in series [4]; 1.5 µmol/L in [6]; 201.4 U/L in series [7]; 56.4 U/L in [8]; 223 U/L in series [9]; 4.4 U/L in series [10]. Besides, the figures for the Activity in series [11], in series [12] and in [13] were 32.4 µmol/L, 66.5 g/L and 40.6 g/L, respectively. Moreover, in series [5], the Time is given as 24.6 s. Also, the figures for the Ratio in [14], in series [15] and in [16] were 1.55, 0.69 and 0.72, respectively. For the same molecule, the IC50 in series [17] is 1380 µM.

On to `O=c1oc2ccccc2c(O)c1-c1csc(Nc2cccc3ccccc23)n1`, for which the values for the PT in series [1], in series [2] and in series [3] were 27.5 s, 9.2 s and 9.7 s, respectively. Further, the Activity was 1.9 g/L in [4]; 2 µmol/L in [6]; 345.3 U/L in [7]; 85 U/L in [8]; 210 U/L in series [9]; 4.3 U/L in [10]. Also, the Activity in series [11] turned out to be 24.6 µmol/L; in series [12], 72.8 g/L; in series [13], 41.3 g/L. The Time in series [5] was found to be 33.2 s. The Ratio was 2.7 in series [14], 0.94 in series [15] and 0.94 in [16]. Moreover, the IC50 in [17] is 589 µM.

With `COC(=O)/C(C(=O)O)=C(\C)c1c(O)c2ccccc2oc1=O`, the PT in series [1] is reported as 20 s; in series [2] it was 5.7 s; in series [3] it was 8.7 s. Besides, the Activity in series [4] was determined as 3.2 g/L; in [6] it was 1.8 µmol/L; in series [7], 218.4 U/L; in series [8], 51.8 U/L; in series [9], 215 U/L; in series [10], 4.4 U/L. For the same molecule, the Activity in series [11] came out at 19.4 µmol/L; in series [12], 62.8 g/L; in series [13], 35.8 g/L. In addition, the Time in series [5] was 19.4 s. The Ratio worked out at 1.9 in series [14], 0.37 in series [15] and 0.48 in [16]. For the same molecule, in series [17], the IC50 was 3160 µM.

On to `Cc1ccccc1Nc1nc(-c2c(O)c3ccccc3oc2=O)cs1`, for which the figures for the PT in series [1], in series [2] and in [3] were 18.1 s, 8.1 s and 8.1 s, respectively. Moreover, the Activity in series [4] came to 2.1 g/L; in series [6], 1.8 µmol/L; in [7], 263.4 U/L; in series [8], 59.5 U/L; in [9] it was 318 U/L; in series [10], 3.6 U/L. Also, the Activity in series [11] turned out to be 29.2 µmol/L; in [12] it was 69.2 g/L; in series [13], 36.3 g/L. In addition, in series [5], the Time is on record as 28.7 s. For the same molecule, the Ratio is recorded as 1.7 in series [14], 0.68 in series [15] and 0.68 in series [16]. The concentration for half-maximal inhibition (IC50) in series [17] is 5370 µM.

`CC(=O)c1c(O)c2ccccc2oc1=O`: the PT in [1] stood at 14 s; in [2], 9.1 s; in series [3] it was 9.5 s. In addition, the Activity was determined as 2.5 g/L in series [4]; 1.7 µmol/L in [6]; 160.5 U/L in [7]; 34.8 U/L in series [8]; 200 U/L in series [9]; 3.8 U/L in series [10]. Also, the Activity in [11] stood at 26.1 µmol/L; in series [12], 63.8 g/L; in series [13] it was 31.9 g/L. Besides, the Time in series [5] is reported as 44.9 s. Also, the figures for the Ratio in series [14], in series [15] and in series [16] were 1.25, 0.9 and 0.9, respectively. Further, in series [17], the concentration for half-maximal inhibition (IC50) was 1700 µM.

In the case of `O=C(O)CCCCNc1nc(-c2c(O)c3ccccc3oc2=O)cs1`, the PT in [1] is on record as 22 s; in [2], 8 s; in [3], 10 s. Besides, the Activity in series [4] is 2.5 g/L; in [6], 1.2 µmol/L; in series [7], 231.5 U/L; in series [8] it was 52.6 U/L; in series [9] it was 246 U/L; in [10], 3.5 U/L. In addition, the values for the Activity in [11], in [12] and in series [13] were 27.4 µmol/L, 71.5 g/L and 35.4 g/L, respectively. The Time in series [5] stood at 23.9 s. Besides, the Ratio worked out at 2.1 in [14], 0.64 in series [15] and 0.67 in [16]. In addition, in series [17], the IC50 was 933 µM.

Regarding `COC(=O)/C(C(C)=O)=C(/C)c1c(O)c2ccccc2oc1=O`, the results for the PT in [1], in [2] and in series [3] were 19 s, 9.3 s and 9.8 s, respectively. In addition, the Activity in [4] was found to be 1.6 g/L; in series [6], 1.7 µmol/L; in [7], 236.9 U/L; in series [8] it was 65.5 U/L; in [9], 285 U/L; in series [10] it was 2.8 U/L. Also, the Activity in [11] was determined as 23.9 µmol/L; in series [12], 66.4 g/L; in series [13] it was 38.9 g/L. In series [5], the Time was 40.7 s. Besides, the Ratio in series [14] is listed as 1.8; in series [15] it was 0.92; in series [16], 0.94. Besides, the IC50 in series [17] is 1150 µM.

What is called IC50 is the midpoint of a concentration-inhibition curve.
